Screens (PubChem)
Only some compounds are listed: those with a hit (about 4.3% of all), similar ones and a draw of the others.
TAAR1 antag = human TAAR1 antagonists, primary screen, Fluo-8 calcium fluorescence, CHO RD-HGA16 cells | Trace amine-associated receptor 1 (Homo sapiens), Q96RJ0 | antagonist | inhibition, % at 3 µM | actives 1.5% (n = 360,000) | AID 624466, 2012;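 active = inhibition above a per-plate cutoff, the mean inhibition of test compounds on that plate plus 3 SD, cut at about 49% in these data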;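 also: 0% = DMSO plus EC80 beta-PEA response and 100% = DMSO alone without agonist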
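System: RD-HGA16 CHO cells with stable hTAAR1 and Gα16 | Probe or stimulus: EC80 β-phenethylamine stimulus | Dosing: 3 µM, single point | Times: Dye loading 75 min at 37 °C, then 30 min room temperature | Measured by: Fluo-8 calcium-sensitive fluorescence | Read-out basis: % inhibition of agonist calcium response | Replicates: n of 1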
GalR3 antagonist = GalR3 antagonists in HEK293 cells, primary screen, cell-based, fluorescence readout | Galanin receptor type 3 (Homo sapiens), O60755 | HEK293 GalR3-CNG cAMP membrane potential fluorescence; galR3 body fused to GalR1 C-terminus | inhibition, % at 3 µM | actives 0.44% (n = 360,000);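 active = inhibition above the screen-wide average plus 3 SD, cut at about 13% in these data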;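 also: forskolin and galanin both at EC90 stimulate the cells; cAMP rise reported by CNG channel membrane potential dye signal; 0% = forskolin plus galanin with DMSO and 100% = forskolin alone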
OX1R antag-1 = OX1R (HCRTR1) antagonists, primary screen, fluorescence, CHO/OX1R cells, Fluo-8 calcium, orexin A; inhibition, % at 5 µM; actives 0.43% (n = 330,000); AID 434989, 2010; Orexin/Hypocretin receptor type 1 (Homo sapiens), O43613; Fluo-8 calcium fluorescence;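 active = inhibition above its plate's threshold, mean inhibition of all tested compounds on the plate plus 3 SD, cut at about 37% in these data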;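 also: 0% = orexin A challenge wells and 100% = SB-334867-A antagonist wells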
Target sequence (O43613 whole entry, looked up): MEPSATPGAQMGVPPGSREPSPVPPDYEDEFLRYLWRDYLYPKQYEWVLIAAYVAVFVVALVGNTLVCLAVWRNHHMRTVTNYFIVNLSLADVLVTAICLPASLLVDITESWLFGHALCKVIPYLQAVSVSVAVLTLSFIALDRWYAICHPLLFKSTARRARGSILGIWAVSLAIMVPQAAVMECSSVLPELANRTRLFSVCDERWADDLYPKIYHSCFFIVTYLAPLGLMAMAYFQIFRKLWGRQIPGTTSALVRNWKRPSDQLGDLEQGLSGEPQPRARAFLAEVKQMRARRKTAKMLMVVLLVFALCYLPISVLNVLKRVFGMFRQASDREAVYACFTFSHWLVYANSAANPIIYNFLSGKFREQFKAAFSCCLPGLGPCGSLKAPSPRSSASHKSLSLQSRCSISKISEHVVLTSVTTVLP
TAAR1 ag = human TAAR1 agonists, primary screen, Fluo-8 calcium fluorescence, CHO RD-HGA16 cells | vehicle wells 0%, saturating PEA agonist 100% | activation, % at 3 µM | actives 0.99% (n = 360,000) | Trace amine-associated receptor 1 (Homo sapiens), Q96RJ0;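 active = activation above the mean activation of all test compounds in the run plus 3 SD, cut at about 38% in these data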
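System: CHO-derived RD-HGA16 cells with stable Gα16 and human TAAR1 / Times: 17-24 h plating, Fluo-8 75 min 37 °C, 30 min RT / Technique: calcium-sensitive Fluo-8 signal, excitation 470-495, emission 515-575 nm / Measure: % activation relative to PEA EC100 response / Benchmarks: DMSO and PEA EC100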
CHO parental Ca = ATP-evoked calcium signal inhibitors, parental CHO, primary screen, counter-screen for OX1R antagonist project, cell-based, fluorescence, Fluo-8 calcium dye; parental CHO-K1, ATP-induced calcium, Fluo-8 fluorescence; inhibition, % at 5.6 µM; actives 0.63% (n = 330,000);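 active = inhibition above that plate's mean sample inhibition plus 3 SD, cut at about 26% in these data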;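 also: 0% = ATP-challenged DMSO wells and 100% = DMSO wells without ATP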
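test system = CHO parental line | reagent = ATP stimulus | measured by = intracellular calcium via Fluo-8 no-wash fluorescent dye | control set = ATP and no-ATP DMSO wells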
OX1R antag-2 = antagonists of human orexin 1 receptor (OX1R); Orexin/Hypocretin receptor type 1 (Homo sapiens), O43613; OX1R-expressing cells, FRET antagonist read-out; inhibition, % at 6.6 µM; actives 1.8% (n = 330,000); in the data active = inhibition mostly above about 38%, no sharp cut-off; inactive = mostly below about 40%;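 also: 0% = agonist challenge alone and 100% = reference antagonist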
Active calls of the source: *.

For CN(C(=O)CN1CCN(c2cc(-c3ccc(-c4ccccc4)cc3)ncn2)CC1)c1ccccc1 the results were TAAR1 antag 44, GalR3 antagonist -8 and TAAR1 ag 8.
`C[C@@H]1CN([C@@H](C)CO)C(=O)CCCn2nncc2CO[C@H]1CN(C)C(=O)Nc1ccc2c(c1)OCO2` gave TAAR1 antag -14, GalR3 antagonist -6 and TAAR1 ag 1.
CSCc1ccc(C(=O)N2CCCC(Nc3ccc(F)cc3)C2)o1 (stereo not drawn) was read as TAAR1 antag -29, GalR3 antagonist 1, OX1R antag-1 -25, TAAR1 ag 0, CHO parental Ca -15 and OX1R antag-2 12.
For COCc1cc(C)nc2sc(C(=O)Nc3cccc(OC)c3)c(N)c12 the results were TAAR1 antag 8, GalR3 antagonist 0, OX1R antag-1 -14, TAAR1 ag -1, CHO parental Ca -14 and OX1R antag-2 39*.
`CC(C)OCCCNC(=O)CCC(=O)NNc1nc2ccccc2c2nc(-c3ccccc3)nn12` gave TAAR1 antag 20, GalR3 antagonist 2, OX1R antag-1 19, TAAR1 ag 8, CHO parental Ca -13 and OX1R antag-2 66*.
COc1cccc(-c2cnc3c(NC(C)=O)cc(-c4ccccc4OC)cn23)c1 was read as TAAR1 antag 57*, GalR3 antagonist -10 and TAAR1 ag 5.
Screening COc1ccc(-n2nc(C(=O)NCC(=O)N(C)Cc3ccccc3)c3ccccc3c2=O)cc1OC returned TAAR1 antag 49*, GalR3 antagonist -9, OX1R antag-1 -27, TAAR1 ag 9, CHO parental Ca -23 and OX1R antag-2 23.
`CCCn1c(-c2cccs2)nc2nc3ccccc3nc21` gave TAAR1 antag 2, GalR3 antagonist -3, OX1R antag-1 -30, TAAR1 ag 16, CHO parental Ca -25 and OX1R antag-2 64*.
`COc1ccc(C(=O)c2sc(Nc3cccc(OC)c3)c(C(=O)Nc3cccc(C)c3C)c2N)cc1` gave TAAR1 antag 32, GalR3 antagonist -5, OX1R antag-1 29, TAAR1 ag 38*, CHO parental Ca 60* and OX1R antag-2 1.
Screening CCCOC(=O)/C(=C\c1ccc([N+](=O)[O-])o1)NC(=O)c1ccccc1 returned TAAR1 antag 10, GalR3 antagonist -2, OX1R antag-1 -18, TAAR1 ag 8, CHO parental Ca -12 and OX1R antag-2 49.
Cc1ccnc(NC(=O)c2cc3ccccc3o2)c1 was read as TAAR1 antag -2, GalR3 antagonist -3, OX1R antag-1 -29, TAAR1 ag -1, CHO parental Ca -19 and OX1R antag-2 53*.
For CCOc1ccc(C(C)NC(=S)NCc2ccc(Cl)cc2)cc1 (stereo not drawn) the results were TAAR1 antag 21, GalR3 antagonist -6, OX1R antag-1 5, TAAR1 ag 45*, CHO parental Ca 4 and OX1R antag-2 13.
`CC(C)(C)OC(=O)C[C@H]1C/C=C\C[C@@H](CC(=O)N[C@@H](CO)Cc2ccccc2)C(=O)NC[C@@H](c2ccccc2)OC1=O` gave TAAR1 antag 40, GalR3 antagonist -1, OX1R antag-1 -20, TAAR1 ag 7, CHO parental Ca -9 and OX1R antag-2 6.
COc1ccccc1NS(=O)(=O)c1ccc(C)c(C(=O)NCc2cccnc2)c1 was read as TAAR1 antag 10, GalR3 antagonist -6, OX1R antag-1 -16, TAAR1 ag -2, CHO parental Ca -17 and OX1R antag-2 2.
`CC1CCCC(NC(=O)COC(=O)/C=C/c2ccc(F)cc2)C1C` (stereo not drawn) gave TAAR1 antag 2, GalR3 antagonist -6, OX1R antag-1 -23, TAAR1 ag -3, CHO parental Ca -2 and OX1R antag-2 -1.
COc1ccc(NC(=O)c2cc(-c3ccncc3)nc3ccc(Br)cc23)cc1OC was read as TAAR1 antag 53*, GalR3 antagonist 0, OX1R antag-1 -10, TAAR1 ag 15, CHO parental Ca -4 and OX1R antag-2 27.
`Cc1nn2c(CN(C(=O)COc3ccccc3)c3ccccc3)nnc2c2ccccc12` gave TAAR1 antag 4, GalR3 antagonist -7, OX1R antag-1 0, TAAR1 ag 1, CHO parental Ca -10 and OX1R antag-2 62*.
`Cc1nc2ccccn2c1-c1csc(Nc2ccc(C(=O)O)cc2)n1` gave TAAR1 antag -14, GalR3 antagonist -7, OX1R antag-1 -19, TAAR1 ag 3, CHO parental Ca -23 and OX1R antag-2 3.
O=C(COc1cccc2ccccc12)Nc1cc(Cl)ccc1C(=O)O was read as TAAR1 antag -29, GalR3 antagonist 0, OX1R antag-1 13, TAAR1 ag -2, CHO parental Ca 1 and OX1R antag-2 67*.
Screening O=C(Cc1ccccc1)Nc1scc(-c2ccccc2)c1C(=O)N1CCOCC1 returned OX1R antag-1 -26, CHO parental Ca -22 and OX1R antag-2 17.
`CCNC(=O)NC(=O)c1csc([N+](=O)[O-])c1` gave TAAR1 antag -21, GalR3 antagonist 0, OX1R antag-1 -11, TAAR1 ag 1, CHO parental Ca -14 and OX1R antag-2 40*.
Screening Nc1cc(C(=O)O)c(N)c2c1C(=O)c1ccccc1C2=O returned OX1R antag-1 5, CHO parental Ca -3 and OX1R antag-2 115*.
`O=C(c1cccc(S(=O)(=O)N2CCOCC2)c1)N1CCN(c2ncccn2)CC1` gave TAAR1 antag -15, GalR3 antagonist -1 and TAAR1 ag 3.
CN1C(=O)CSc2ccc(NC(=O)N3CCc4ccccc43)cc21 was read as TAAR1 antag 56*, GalR3 antagonist -4, OX1R antag-1 9, TAAR1 ag 20, CHO parental Ca 0 and OX1R antag-2 9.
For Cc1cccc(NCCC(=O)c2ccc([N+](=O)[O-])cc2)c1C the results were TAAR1 antag -13, GalR3 antagonist 1, OX1R antag-1 -17, TAAR1 ag -2, CHO parental Ca -10 and OX1R antag-2 42*.
Screening COc1ccc([C@@H]2CC=C(C(=O)O)[C@H](c3ccc(Br)cc3)N2S(=O)(=O)c2ccccc2C)cc1 returned TAAR1 antag 6, GalR3 antagonist -3, OX1R antag-1 -14, TAAR1 ag 0, CHO parental Ca -19 and OX1R antag-2 53*.
